Holding throughout (type): functional
For assay [1], the system named is Mus musculus. As to the kind of experiment: Ability to reverse electroconvulsive shock-induced amnesia in rodents following 1 ug/kg i.m. administration. The method in brief: (§1)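 Passive avoidance (step-through, lighted vs darkened compartment). […], ECS (20 mA, 1 s) was given transcorneally via saline-soaked electrodes, and maximal hindlimb extension was required. Drug was given im at selected doses 2 h post-training. One hour later, entry latency to the dark side was recorded, with 60 s counted as retention. At least 75% of ECS controls had to be amnesic. Replicates were mostly not run.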

The test system of assay [2] is Mus musculus. As to the kind of experiment: Ability to reverse electroconvulsive shock-induced amnesia in rodents following 0.01 mg/kg i.m. administration. The settings on record: route intramuscular. The method in brief: as §1
The subject of assay [3] is Mus musculus. Description: Ability to reverse electroconvulsive shock-induced amnesia in rodents following 0.1 mg/kg i.m. administration. The settings on record: route intramuscular. The method in brief:
as §1

The subject of assay [4] is Rattus norvegicus. As to the kind of experiment: Ability (% reversal in rats) to reverse electroconvulsive shock-induced amnesia in rodents at a dose of 0.0010 (mg/kg) (following i.m. administration). The method in brief:
as §1

For assay [5], the system named is Rattus norvegicus. Description: Ability (% reversal in rats) to reverse electroconvulsive shock-induced amnesia in rodents at a dose of 0.010 (mg/kg) administered intramuscularly (im). The procedure, abridged:
as §1

In assay [6] the test system is Rattus norvegicus. Description: Ability (% reversal in rats) to reverse electroconvulsive shock-induced amnesia in rodents at a dose of 0.10 (mg/kg) (following intramuscular dosing). The procedure, abridged:
as §1

The test system of assay [7] is Rattus norvegicus. As to the kind of experiment: Compound was tested for its ability (% reversal in rats) to reverse electroconvulsive shock-induced amnesia in rodents at a dose of 1 (mg/kg) administered intramuscularly (im). The procedure, abridged:
as §1

For assay [8], the system named is Rattus norvegicus. As to the kind of experiment: Compound was tested for its ability (% reversal in rats) to reverse electroconvulsive shock-induced amnesia in rodents at a dose of 10 (mg/kg) administered intramuscularly (im). The procedure, abridged: as §1
The subject of assay [9] is Rattus norvegicus. As to the kind of experiment: Compound was tested for its ability (% reversal in rats) to reverse electroconvulsive shock-induced amnesia in rodents at a dose of 100 (mg/kg) administered intramuscularly (im). The method in brief: as §1
In assay [10] the test system is Rattus norvegicus. As to the kind of experiment: Compound was tested for its ability (% reversal in rats) to reverse electroconvulsive shock-induced amnesia in rodents at a dose of 0.010 (mg/kg) administered intramuscularly (im). The method in brief:
as §1

Assay [11] relates to Mus musculus. Description: Compound was tested for its ability (% reversal in mice) to reverse electroconvulsive shock-induced amnesia in rodents at a dose of 1 (mg/kg) administered intramuscularly (im). The method in brief:
as §1

In assay [12] the test system is Mus musculus. Description: Compound was tested for its ability (% reversal in mice) to reverse electroconvulsive shock-induced amnesia in rodents at a dose of 10 (mg/kg) administered intramuscularly (im). The method in brief:
as §1

Assay [13] relates to Mus musculus. As to the kind of experiment: Compound was tested for its ability (% reversal in mice) to reverse electroconvulsive shock-induced amnesia in rodents at a dose of 100 (mg/kg) administered intramuscularly (im). The procedure, abridged: as §1

Non-standard residues stand in square brackets, D forms with d. Residues, ends and D or L forms follow the SMILES beside them. ξ: configuration not given here. *: point of attachment. Arg(NO2) = N=C(NCCC[C@H](N)C(=O)O)N[N+](=O)[O-]; ξArg(NO2) = N=C(NCCCC(N)C(=O)O)N[N+](=O)[O-]; Cbz = O=C(OCc1ccccc1)*; Boc = CC(C)(C)OC(=O)*; ξK = NCCCCC(N)C(=O)O

For `N=C(N)NCCC[C@H](NC(=O)[C@@H]1CCCN1)C(=O)NCC(N)=O` (H-Pro-Arg-Gly-NH2), the Reversal in assay [1] worked out at 30%; in assay [2], 0%; in assay [3] it was 30%.

With `NC(=O)CNC(=O)[C@H](CCCCNC(=O)OCc1ccccc1)NCC1CCCN1` (some centres not stated), the Reversal in [4] turned out to be 0%; in assay [5] it was 16%; in assay [6], 33%; in [7] it was 16%; in [8] it was 16%; in [9], 83%.

For the compound `O=C(NC(Cc1ccccc1)CN1C(=O)C2CCCN2C(=O)C1Cc1c[nH]cn1)c1ccccc1` (configuration not stated), the Reversal in [4] was 0%; in [5], 0%; in assay [6], 43%; in [7], 50%; in assay [8], 30%; in assay [9], 83%.

As to `CC(C)(C)OC(=O)N1CCC[C@H]1C(=O)N[C@@H](CCCN=C(N)N)C(=O)NCC(N)=O` (Boc-Pro-Arg-Gly-NH2), the Reversal is reported as 0% in assay [1], 43% in assay [2] and 71% in assay [3].

`COc1ccc(C(=O)N2CCCC2C(=O)NC(CSCC(=O)O)CC(C)C)cc1` (configuration not stated): the Reversal in [1] is recorded as 12%; in assay [2] it was 50%; in [3] it was 12%; in assay [4], 40%; in [10] it was 0%; in assay [6] it was 60%.

In the case of `NCCCC[C@H](NC(=O)[C@@H]1CCCN1C(=O)OCc1ccccc1)C(=O)NCC(=O)O` (Cbz-Pro-Lys-Gly-OH), the Reversal worked out at 100% in [1], 79% in [2] and 79% in [3].

On to `CC(C)CC(NCC1CCCN1C(=O)OCc1ccccc1)C(=O)NCC(N)=O` (configuration not stated), for which the Reversal was found to be 85% in assay [11]; 67% in assay [12]; 57% in assay [13]; 11% in [4]; 0% in [5]; 0% in assay [6]. For the same compound, the Reversal in [7] is 80%; in assay [8], 60%; in [9] it was 60%.

In the case of `CC(C)(C)OC(=O)N1CCC[C@H]1C(=O)N[C@@H](CCCCN)C(=O)NCC(N)=O` (Boc-Pro-Lys-Gly-NH2), the Reversal in assay [1] amounted to 25%; in [2], 17%; in [3] it was 33%.

With `NCCCC[C@H](NC(=O)[C@@H]1CCCN1C(=O)[C@@H]1CSSC[C@H](N)C(=O)N[C@@H](Cc2ccc(O)cc2)C(=O)N[C@@H](Cc2ccccc2)C(=O)N[C@@H](CCC(N)=O)C(=O)N[C@@H](CC(N)=O)C(=O)N1)C(=O)NCC(N)=O`, the Reversal is listed as 58% in assay [1]; 58% in [2]; 67% in [3]; 20% in [4]; 20% in assay [10]; 56% in assay [6].

Consider `COC(=O)CNC(=O)[C@H](CCCCNC(=O)OC(C)(C)C)NC(=O)[C@@H]1CCCN1C(=O)OCc1ccccc1` (Cbz-Pro-Lys(Boc)-Gly-OMe), for which the Reversal came to 91% in assay [1], 54% in [2] and 0% in [3].

As for `CC(C)(C)OC(=O)NC(CCCCNC(=O)OCc1ccccc1)C(=O)NCC(N)=O` (configuration not stated) (Boc-[ξK](Cbz)-Gly-NH2), the Reversal in assay [1] was 48%; in assay [2], 53%; in [3] it was 35%; in [4] it was 33%; in assay [5] it was 47%; in assay [6], 16%.

On to `CC(C)C[C@H](NC(=O)[C@@H]1CCCN1)C(=O)NCC(N)=O` (H-Pro-Leu-Gly-NH2), for which the Reversal came to 42% in [1]; 33% in assay [2]; 42% in assay [3]; 14% in assay [4]; 43% in assay [5]; 43% in assay [6].

`NCCCC[C@H](NC(=O)[C@@H]1CCCN1)C(=O)NCC(N)=O` (H-Pro-Lys-Gly-NH2): the Reversal was determined as 100% in assay [1]; 48% in [2]; 39% in assay [3]; 78% in [4]; 78% in assay [5]; 78% in assay [6].

Take `O=C1COCC2CCCN12` (configuration not stated): the Reversal is listed as 58% in [11]; 77% in assay [12]; 63% in assay [13]; 0% in assay [4]; 33% in [5]; 33% in [6].

Regarding `O=C(NCCCCC(CO)NC(=O)C1CCCN1C(=O)OCc1ccccc1)OCc1ccccc1` (configuration not stated), the Reversal in [4] was determined as 50%; in assay [5], 40%; in [6], 40%; in assay [7] it was 0%; in [8], 20%; in assay [9], 0%.

Regarding `NCCCC[C@H](NC(=O)[C@@H]1CCCN1C(=O)OCc1ccccc1)C(=O)NCC(N)=O` (Cbz-Pro-Lys-Gly-NH2), the Reversal was 9% in [1], 100% in [2] and 63% in assay [3].

As to `CC(C)CC(CSCC(=O)O)NC(=O)C1CCCN1C(=O)OCc1ccccc1` (configuration not stated), the Reversal in assay [1] was 69%; in assay [2] it was 77%; in [3], 69%; in [4] it was 57%; in assay [5], 57%; in assay [6], 14%.

Consider `NC(=O)CNC(=O)[C@H](CCCCNC(=O)OCc1ccccc1)NC(=O)[C@@H]1CCCN1` (H-Pro-Lys(Cbz)-Gly-NH2), for which the Reversal in assay [1] is reported as 66%; in [2] it was 92%; in assay [3], 100%; in assay [4], 60%; in assay [10], 40%; in assay [6], 60%.

As to `NC(=O)CNC(=O)[C@@H](N)CCCN=C(N)N` (H-Arg-Gly-NH2), the Reversal in [1] is given as 51%; in assay [2] it was 20%; in assay [3], 27%.

As for `CC(C)(C)OC(=O)N1CCC[C@H]1C(=O)N[C@@H](CCC/N=C(\N)N[N+](=O)[O-])C(=O)NCC(N)=O` (Boc-Pro-[Arg(NO2)]-Gly-NH2), the Reversal in [1] is on record as 44%; in assay [2] it was 20%; in assay [3] it was 33%.

For `CC(C)(C)OC(=O)N1CCC[C@H]1C(=O)N[C@@H](CCCCNC(=O)OCc1ccccc1)C(=O)NCC(N)=O` (Boc-Pro-Lys(Cbz)-Gly-NH2), the Reversal in assay [1] is on record as 91%; in assay [2], 63%; in [3] it was 0%.

As for `O=C(O)COCC1CCCN1C(=O)OCc1ccccc1` (configuration not stated), the Reversal in assay [4] stood at 40%; in assay [5], 40%; in [6] it was 50%; in assay [7], 37%; in [8], 62%; in [9], 62%.

For `CC(C)C[C@H](NC(=O)[C@@H]1CCCN1C(=O)OCc1ccccc1)C(=O)NCC(N)=O` (Cbz-Pro-Leu-Gly-NH2), the Reversal in assay [1] stood at 93%; in [2], 47%; in [3], 100%.

With `CC(C)(C)OC(=O)NC(CCC/N=C(\N)N[N+](=O)[O-])C(=O)NCC(N)=O` (configuration not stated) (Boc-[ξArg(NO2)]-Gly-NH2), the Reversal worked out at 33% in [1], 53% in assay [2] and 73% in assay [3].

Consider `CC(C)CC1CN(C[C@H](CC(C)C)NC(=O)[C@@H]2CCC(=O)N2)CC(=O)N1` (some centres not stated), for which the Reversal in assay [7], in assay [8] and in [9] was 0% each time.

In the case of `Cc1ccc(S(=O)(=O)N2CCCC2CN[C@@H](CC(C)C)C(=O)NCC(N)=O)cc1` (some centres not stated), the Reversal in [4] turned out to be 0%; in assay [5], 0%; in [6] it was 34%; in assay [7], 75%; in [8], 62%; in [9], 87%.

For the compound `CC(C)C[C@@H](CSCC(=O)O)NCC1CCCN1C(=O)OCc1ccccc1` (some centres not stated), the Reversal is 20% in [4]; 80% in [5]; 60% in [6]; 60% in assay [7]; 0% in assay [8]; 100% in assay [9].

In the case of `CC(C)(C)OC(=O)NCCCCC(NC(=O)OCc1ccccc1)C(=O)NCC(N)=O` (configuration not stated) (Cbz-[ξK](Boc)-Gly-NH2), the results for the Reversal in assay [1], in [2] and in [3] were 33%, 25% and 33%, respectively.

These data come from ChEMBL document CHEMBL1123291, “Modified di- and tripeptides of the C-terminal portion of oxytocin and vasopressin as possible cognition activation agents” (1986).
